From ChEMBL document CHEMBL5260840 (J Med Chem, 2019)
The source made the active and inactive calls. The rule behind the calls is not given here.

Legend:
[1] = biological target: T1, von Hippel-Lindau disease tumor suppressor/Bromodomain-containing protein 9 (Homo sapiens) (UniProt Q9H8M2+P40337); assay: PROTAC activity at VHL/BRD9 in human HeLa cells assessed as apparent half-life of BRD9 at 1 uM; format: cell-based
[2] = biological target: T2, von Hippel-Lindau disease tumor suppressor/Bromodomain-containing protein 7 (Homo sapiens) (UniProt Q9NPI1+P40337); assay: PROTAC activity at VHL/BRD7 in human Ri-1 cells assessed as remaining BRD7 protein level at 1 uM incubated for 2 hrs by Western blot analysis relative to control; format: cell-based
T2 sequence (P40337 whole entry, looked up): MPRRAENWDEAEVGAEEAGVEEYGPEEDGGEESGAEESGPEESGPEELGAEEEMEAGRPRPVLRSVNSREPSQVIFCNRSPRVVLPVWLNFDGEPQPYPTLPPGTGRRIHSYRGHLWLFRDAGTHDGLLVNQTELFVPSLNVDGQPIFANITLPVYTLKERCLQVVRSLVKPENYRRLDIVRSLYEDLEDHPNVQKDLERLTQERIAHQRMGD
T2 sequence (Q9NPI1 whole entry, looked up): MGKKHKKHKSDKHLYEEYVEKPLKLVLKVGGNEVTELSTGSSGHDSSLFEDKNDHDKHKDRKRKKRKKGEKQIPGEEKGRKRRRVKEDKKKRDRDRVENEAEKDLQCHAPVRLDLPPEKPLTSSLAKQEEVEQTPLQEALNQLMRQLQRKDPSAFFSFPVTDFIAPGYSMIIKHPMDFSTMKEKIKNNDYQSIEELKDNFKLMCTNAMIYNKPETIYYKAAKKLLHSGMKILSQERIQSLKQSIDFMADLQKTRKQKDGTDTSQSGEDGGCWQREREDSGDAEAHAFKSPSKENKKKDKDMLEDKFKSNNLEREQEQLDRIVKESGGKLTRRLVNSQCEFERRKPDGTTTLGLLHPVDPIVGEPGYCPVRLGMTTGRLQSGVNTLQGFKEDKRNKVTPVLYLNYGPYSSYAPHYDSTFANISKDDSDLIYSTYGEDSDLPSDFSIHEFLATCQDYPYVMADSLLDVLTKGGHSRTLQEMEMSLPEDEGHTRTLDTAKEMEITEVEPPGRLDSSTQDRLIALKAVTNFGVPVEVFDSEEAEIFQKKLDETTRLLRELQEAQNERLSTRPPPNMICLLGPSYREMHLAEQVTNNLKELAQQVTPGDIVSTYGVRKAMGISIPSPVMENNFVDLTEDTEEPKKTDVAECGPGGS

[3] = biological target: T1, von Hippel-Lindau disease tumor suppressor/Bromodomain-containing protein 9 (Homo sapiens); assay: PROTAC activity at VHL/BRD9 in human HeLa cells assessed as BRD9 protein degradation at 1 uM incubated for 8 hrs by Western blot analysis; format: cell-based
Procedure, shortened: (§1)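 HeLa cells treated with compound for the stated time before harvest; BRD9, BRD7 and β-actin detected by Western blot with β-actin loading control; band intensities quantified.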

[4] = biological target: T2, von Hippel-Lindau disease tumor suppressor/Bromodomain-containing protein 7 (Homo sapiens); assay: PROTAC activity at VHL/BRD7 in human HeLa cells assessed as remaining BRD7 protein level at 1 uM incubated for 16 hrs by Western blot analysis relative to control; format: cell-based
[5] = biological target: T1, von Hippel-Lindau disease tumor suppressor/Bromodomain-containing protein 9 (Homo sapiens); assay: PROTAC activity at VHL/BRD9 in human Ri-1 cells assessed as remaining BRD9 protein level at 1 uM incubated for 2 hrs by Western blot analysis relative to control; format: cell-based
Procedure, shortened: (§2)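 Ri-1 cells exposed to compound for the stated time before harvest; BRD9, BRD7 and β-actin measured by Western blot, band intensities quantified and set against DMSO-treated control.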

[6] = biological target: T2, von Hippel-Lindau disease tumor suppressor/Bromodomain-containing protein 7 (Homo sapiens); assay: PROTAC activity at VHL/BRD7 in human HeLa cells assessed as remaining BRD7 protein level at 1 uM incubated for 4 hrs by Western blot analysis relative to control; format: cell-based
[7] = biological target: T1, von Hippel-Lindau disease tumor suppressor/Bromodomain-containing protein 9 (Homo sapiens); assay: PROTAC activity at VHL/BRD9 in human Ri-1 cells assessed as remaining BRD9 protein level at 1 uM incubated for 8 hrs by Western blot analysis relative to control; format: cell-based; procedure, shortened: as §2
[8] = biological target: T2, von Hippel-Lindau disease tumor suppressor/Bromodomain-containing protein 7 (Homo sapiens); assay: PROTAC activity at VHL/BRD7 in human Ri-1 cells assessed as remaining BRD7 protein level at 1 uM incubated for 8 hrs by Western blot analysis relative to control; format: cell-based
[9] = biological target: T1, von Hippel-Lindau disease tumor suppressor/Bromodomain-containing protein 9 (Homo sapiens); assay: PROTAC activity at VHL/BRD9 in human HeLa cells assessed as BRD9 protein degradation at 1 uM incubated for 4 hrs by Western blot analysis relative to control; format: cell-based; procedure, shortened: as §1
[10] = biological target: T3, Von Hippel-Lindau disease tumor suppressor/Elongin B/Elongin C (Homo sapiens) (UniProt P40337+Q15370+Q15369); assay: Co-operative binding affinity to 6His-tagged human VHL/ElonginC/ElonginB expressed in Escherichia coli BL21 (DE3) cells assessed as maximal intensity in the presence of BRD9-BD as complex with compound incubated for 1 hrs by AlphaLISA proximity assay
T3 sequence (P40337 whole entry, looked up): as the sequence (P40337 whole entry, looked up) above
T3 sequence (Q15369 whole entry, looked up): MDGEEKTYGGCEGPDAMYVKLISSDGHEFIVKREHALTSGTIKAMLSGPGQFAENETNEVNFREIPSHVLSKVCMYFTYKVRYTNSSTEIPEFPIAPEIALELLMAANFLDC
T3 sequence (Q15370 whole entry, looked up): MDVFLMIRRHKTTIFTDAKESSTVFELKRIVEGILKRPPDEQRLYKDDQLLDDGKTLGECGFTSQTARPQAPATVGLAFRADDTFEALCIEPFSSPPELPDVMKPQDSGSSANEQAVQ

[11] = biological target: T1, von Hippel-Lindau disease tumor suppressor/Bromodomain-containing protein 9 (Homo sapiens); assay: PROTAC activity at VHL/BRD9 in human HeLa cells assessed as protein degradation at 1 uM incubated for 4 hrs by Western blot analysis relative to control; format: cell-based; procedure, shortened: as §1
[12] = biological target: T1, von Hippel-Lindau disease tumor suppressor/Bromodomain-containing protein 9 (Homo sapiens); assay: PROTAC activity at VHL/BRD9 in human HeLa cells assessed as maximal protein degradation at 10 uM incubated for 4 hrs by Western blot analysis relative to control; format: cell-based; procedure, shortened: as §1
[13] = biological target: T1, von Hippel-Lindau disease tumor suppressor/Bromodomain-containing protein 9 (Homo sapiens); assay: PROTAC activity at VHL/BRD9 in human HeLa cells assessed as remaining BRD9 protein level at 1 uM incubated for 16 hrs by Western blot analysis relative to control; format: cell-based; procedure, shortened: as §1
[14] = biological target: T3, Von Hippel-Lindau disease tumor suppressor/Elongin B/Elongin C (Homo sapiens); assay: Co-operative binding affinity to 6His-tagged human VHL/ElonginC/ElonginB expressed in Escherichia coli BL21 (DE3) cells assessed as total gibb's free energy change in the presence of BRD9-BD as complex with compound by ITC analysis
[15] = biological target: Bromodomain-containing protein 4 (Homo sapiens) (UniProt O60885)
[16] = biological target: T4, Protein cereblon/Bromodomain-containing protein 9 (Homo sapiens) (UniProt Q9H8M2+Q96SW2); assay: PROTAC activity at CRBN/BRD9 in human HeLa cells assessed as remaining BRD9 protein level at 1 uM incubated for 16 hrs by Western blot analysis relative to control; format: cell-based
T4 sequence (Q96SW2 whole entry, looked up, one chain of several): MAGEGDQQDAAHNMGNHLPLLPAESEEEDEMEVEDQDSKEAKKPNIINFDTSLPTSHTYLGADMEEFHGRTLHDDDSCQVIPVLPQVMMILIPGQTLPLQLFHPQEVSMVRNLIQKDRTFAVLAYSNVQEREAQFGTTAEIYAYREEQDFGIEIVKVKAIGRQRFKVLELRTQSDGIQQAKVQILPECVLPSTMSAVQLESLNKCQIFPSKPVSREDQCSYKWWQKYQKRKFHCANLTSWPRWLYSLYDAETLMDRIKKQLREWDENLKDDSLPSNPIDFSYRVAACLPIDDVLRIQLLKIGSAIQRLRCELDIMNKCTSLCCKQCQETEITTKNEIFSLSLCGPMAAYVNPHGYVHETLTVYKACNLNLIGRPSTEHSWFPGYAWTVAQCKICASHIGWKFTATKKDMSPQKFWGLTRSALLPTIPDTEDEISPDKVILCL
Procedure, shortened: (§3)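 HeLa cells given 1 µM compound for 16 h before harvest. BRD9, BRD7 and β-actin detected by Western blot; band intensities quantified.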

[17] = biological target: T4, Protein cereblon/Bromodomain-containing protein 9 (Homo sapiens); assay: PROTAC activity at CRBN/BRD9 in human Ri-1 cells assessed as remaining BRD9 protein level at 1 uM incubated for 2 hrs by Western blot analysis relative to control; format: cell-based
Procedure, shortened: (§4)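 Cells given 1 µM compound before harvest: HeLa 4 h, RI-1 2 h and 8 h. BRD9, BRD7 and β-actin detected by Western blot; band intensities quantified.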

[18] = biological target: T4, Protein cereblon/Bromodomain-containing protein 9 (Homo sapiens); assay: PROTAC activity at CRBN/BRD9 in human Ri-1 cells assessed as remaining BRD9 protein level at 1 uM incubated for 8 hrs by Western blot analysis relative to control; format: cell-based; procedure, shortened: as §4
[19] = biological target: T5, Protein cereblon/Bromodomain-containing protein 7 (Homo sapiens) (UniProt Q9NPI1+Q96SW2); assay: PROTAC activity at CRBN/BRD7 in human Ri-1 cells assessed as remaining BRD7 protein level at 1 uM incubated for 2 hrs by Western blot analysis relative to control; format: cell-based; procedure, shortened: as §4
T5 sequence (Q96SW2 whole entry, looked up): as the sequence (Q96SW2 whole entry, looked up, one chain of several) above
T5 sequence (Q9NPI1 whole entry, looked up): as the sequence (Q9NPI1 whole entry, looked up) above

[20] = tested on: A204; assay: Antiproliferative activity against human A204 cells assessed as inhibition of cell growth incubated for 7 days by CellTiterGlo assay; format: functional, cell-based; conditions: A204, 168 h
[21] = biological target: T5, Protein cereblon/Bromodomain-containing protein 7 (Homo sapiens); assay: PROTAC activity at CRBN/BRD7 in human Ri-1 cells assessed as remaining BRD7 protein level at 1 uM incubated for 8 hrs by Western blot analysis relative to control; format: cell-based; procedure, shortened: as §4
[22] = biological target: T5, Protein cereblon/Bromodomain-containing protein 7 (Homo sapiens); assay: PROTAC activity at CRBN/BRD7 in human HeLa cells assessed as remaining BRD7 protein level at 1 uM incubated for 16 hrs by Western blot analysis relative to control; format: cell-based; procedure, shortened: as §3
[23] = biological target: T4, Protein cereblon/Bromodomain-containing protein 9 (Homo sapiens); assay: PROTAC activity at CRBN/BRD9 in human HeLa cells assessed as remaining BRD9 protein level at 1 uM incubated for 4 hrs by Western blot analysis relative to control; format: cell-based; procedure, shortened: as §4
[24] = biological target: T5, Protein cereblon/Bromodomain-containing protein 7 (Homo sapiens); assay: PROTAC activity at CRBN/BRD7 in human HeLa cells assessed as remaining BRD7 protein level at 1 uM incubated for 4 hrs by Western blot analysis relative to control; format: cell-based; procedure, shortened: as §4
[25] = biological target: T3, Von Hippel-Lindau disease tumor suppressor/Elongin B/Elongin C (Homo sapiens); assay: Negative co-operative binding affinity to 6His-tagged human VHL/ElonginC/ElonginB expressed in Escherichia coli BL21 (DE3) cells assessed as change in enthalpy in the presence of BRD9-BD as complex with compound by ITC analysis
[26] = biological target: T6, Bromodomain-containing protein 9 (Homo sapiens) (UniProt Q9H8M2); assay: Binding affinity to 6His-tagged human BRD9 bromodomain (134 to 239 residues) expressed in Escherichia coli BL21 (DE3) cells assessed as gibbs free energy change by ITC analysis
T6 sequence (whole entry): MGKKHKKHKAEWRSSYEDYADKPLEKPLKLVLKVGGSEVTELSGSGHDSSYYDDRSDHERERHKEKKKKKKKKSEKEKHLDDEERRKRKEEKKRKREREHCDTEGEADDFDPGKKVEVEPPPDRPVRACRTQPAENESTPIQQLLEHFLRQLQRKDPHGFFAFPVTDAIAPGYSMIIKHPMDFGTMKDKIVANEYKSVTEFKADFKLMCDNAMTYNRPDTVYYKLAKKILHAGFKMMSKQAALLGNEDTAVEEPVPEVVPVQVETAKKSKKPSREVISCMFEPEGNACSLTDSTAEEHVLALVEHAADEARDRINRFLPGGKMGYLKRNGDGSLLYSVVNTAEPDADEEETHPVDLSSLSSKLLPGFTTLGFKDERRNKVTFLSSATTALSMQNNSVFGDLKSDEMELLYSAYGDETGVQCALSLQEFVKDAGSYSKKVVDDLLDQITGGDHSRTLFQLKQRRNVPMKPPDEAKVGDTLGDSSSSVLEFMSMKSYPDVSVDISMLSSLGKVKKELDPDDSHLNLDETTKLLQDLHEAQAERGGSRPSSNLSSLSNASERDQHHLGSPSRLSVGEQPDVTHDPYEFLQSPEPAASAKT

[27] = biological target: T2, von Hippel-Lindau disease tumor suppressor/Bromodomain-containing protein 7 (Homo sapiens); assay: PROTAC activity at VHL/BRD7 in human HeLa cells assessed as protein degradation at 1 uM incubated for 16 hrs by Western blot analysis relative to control; format: cell-based
[28] = biological target: T6, Bromodomain-containing protein 9 (Homo sapiens); assay: Binding affinity to 6His-tagged human BRD9 bromodomain (134 to 239 residues) expressed in Escherichia coli BL21 (DE3) cells assessed as change in entropy by ITC analysis
[29] = biological target: T3, Von Hippel-Lindau disease tumor suppressor/Elongin B/Elongin C (Homo sapiens); assay: Negative co-operative binding affinity to 6His-tagged human VHL/ElonginC/ElonginB expressed in Escherichia coli BL21 (DE3) cells assessed as change in entropy in the presence of BRD9-BD as complex with compound by ITC analysis
[30] = biological target: T3, Von Hippel-Lindau disease tumor suppressor/Elongin B/Elongin C (Homo sapiens); assay: Binding affinity to 6His-tagged human VHL/ElonginC/ElonginB expressed in Escherichia coli BL21 (DE3) cells assessed as change in entropy by ITC analysis
[31] = biological target: T6, Bromodomain-containing protein 9 (Homo sapiens); assay: Binding affinity to 6His-tagged human BRD9 bromodomain (134 to 239 residues) expressed in Escherichia coli BL21 (DE3) cells assessed as change in enthalpy by ITC analysis
[32] = biological target: T3, Von Hippel-Lindau disease tumor suppressor/Elongin B/Elongin C (Homo sapiens); assay: Binding affinity to 6His-tagged human VHL/ElonginC/ElonginB expressed in Escherichia coli BL21 (DE3) cells assessed as change in enthalpy by ITC analysis
[33] = biological target: T2, von Hippel-Lindau disease tumor suppressor/Bromodomain-containing protein 7 (Homo sapiens); assay: PROTAC activity at VHL/BRD7 in human HeLa cells assessed as protein degradation at 1 uM incubated for 4 hrs by Western blot analysis relative to control; format: cell-based
[34] = biological target: T3, Von Hippel-Lindau disease tumor suppressor/Elongin B/Elongin C (Homo sapiens); assay: Negative co-operative binding affinity to 6His-tagged human VHL/ElonginC/ElonginB expressed in Escherichia coli BL21 (DE3) cells assessed as total gibb's free energy change in the presence of BRD9-BD as complex with compound by ITC analysis
[35] = biological target: T1, von Hippel-Lindau disease tumor suppressor/Bromodomain-containing protein 9 (Homo sapiens); assay: PROTAC activity at VHL/BRD9 in human HeLa cells assessed as protein degradation at 1 uM incubated for 16 hrs by Western blot analysis relative to control; format: cell-based; procedure, shortened: as §1

T1 sequence (P40337 whole entry, looked up, one chain of several): as the sequence (P40337 whole entry, looked up) above

## COc1cc(-c2cn(C)c(=O)c3cnccc23)cc(OC)c1CN1CCN(CCOCCOCCOc2cc(-c3scnc3C)ccc2CNC(=O)[C@@H]2C[C@@H](O)CN2C(=O)[C@@H](NC(=O)C2(F)CC2)C(C)(C)C)CC1
[1]
  T1/2: 3.47 h
[2]
  Activity: 127%
[3]
  Activity: Active
[4]
  Activity: 90%
[5]
  Activity: 68%
[6]
  Activity: 7%
[7]
  Activity: 100%
[8]
  Activity: 145%
[9]
  Activity: > 50%
[10]
  Activity: 1.56 10^6No_unit
[11]
  Activity: 60%
[12]
  Emax: 80%
[13]
  Activity: 36%
[14]
  deltaG: -20.7 kcal/mol

## Cc1ncsc1-c1ccc(CNC(=O)[C@@H]2C[C@@H](O)CN2C(=O)[C@@H](NC(=O)COCCOCCOCCNC(=O)C[C@@H]2N=C(c3ccc(Cl)cc3)c3c(sc(C)c3C)-n3c(C)nnc32)C(C)(C)C)cc1
[15]
  deltaG: -22.2 kcal/mol

## COc1cc(-c2cn(C)c(=O)c3cnccc23)cc(OC)c1CN1CCN(CCOCCOCC(=O)NCCNc2cccc3c2C(=O)N(C2CCC(=O)NC2=O)C3=O)CC1 (stereo not given)
[16]
  Activity: 7%
[17]
  Activity: 5%
[18]
  Activity: 2%
[19]
  Activity: 158%
[20]
  IC50: 305 nM
[21]
  Activity: 225%
[22]
  Activity: 97%
[23]
  Activity: 6%
[24]
  Activity: 81%

## COc1cc(-c2cn(C)c(=O)c3cnccc23)cc(OC)c1CN1CCN(CCOCCOCC(=O)N[C@H](C(=O)N2C[C@H](O)C[C@H]2C(=O)NCc2ccc(-c3scnc3C)cc2)C(C)(C)C)CC1
[25]
  deltaH: -6.4 kcal/mol
[26]
  deltaG: -10.7 kcal/mol
[27]
  Activity: 30%
[28]
  -TdeltaS: 1.8 kcal/mol
[29]
  -TdeltaS: -3.3 kcal/mol
[4]
  Activity: 83%
[6]
  Activity: 68%
[30]
  -TdeltaS: 4.9 kcal/mol
[31]
  deltaH: -12.5 kcal/mol
[10]
  Activity: 1 10^6No_unit
[32]
  deltaH: -15.2 kcal/mol
[11]
  Activity: 20%
[33]
  Activity: 20%
[34]
  deltaG: -20.4 kcal/mol
[13]
  Activity: 70%
[35]
  Activity: 30%
